Screens (PubChem)
FID counter – compounds displacing fluorescent DNA intercalator, primary screen, artefact control for HCV NS3 helicase inhibitor project, biochemical, FID fluorescence; DNA fluorescent intercalator displacement; inhibition, % at 7.9 µM; actives 0.17% (n = 290,000); in the data active = inhibition above about 37%;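 also: higher means more ethidium bromide displaced from hairpin DNA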
RBBP9 inh – human RBBP9 inhibitors, primary screen, biochemical, fluorescence polarization, FP-Rh probe, HTS. Serine hydrolase RBBP9 (Homo sapiens), O75884. recombinant RBBP9. inhibition, % at 7.94 µM. actives 0.2% (n = 220,000). AID 1515, 2009;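 active = inhibition above the campaign mean of all tested compounds plus 3 SD, cut at about 14% in these data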
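Test system: recombinant human RBBP9; Timing: 30 min then 45 min, 25 °C; Detection: fluorescence polarization; Control set: RBBP9 with DMSO as uninhibited control, no-protein wells as full inhibition; Compound dosing: one concentration, 7.94 µM nominal, 0.794% DMSO; Probe or stimulus: FP-Rh activity-based probe, 375 nM before mixing.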
Wee1 stabilizer – Wee1 degradation inhibitors, primary screen, cell-based, HeLa, Wee1K328M-luciferase, luminescence | reporter increase, % at 5 µM | AID 1321, 2008 | actives 1.2% (n = 220,000) | Wee1-like protein kinase (Homo sapiens), P30291 | HeLa Luc-Wee1K328M stability; 100% = proteasome inhibitor MG132 effect;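 active = activation above the mean of all tested compounds plus 3 SD, set per screening run, cut at about 8.8% in these data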;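 also: cells exposed to compound for 20 h before luminescence read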
Target sequence (P30291 whole entry K328M): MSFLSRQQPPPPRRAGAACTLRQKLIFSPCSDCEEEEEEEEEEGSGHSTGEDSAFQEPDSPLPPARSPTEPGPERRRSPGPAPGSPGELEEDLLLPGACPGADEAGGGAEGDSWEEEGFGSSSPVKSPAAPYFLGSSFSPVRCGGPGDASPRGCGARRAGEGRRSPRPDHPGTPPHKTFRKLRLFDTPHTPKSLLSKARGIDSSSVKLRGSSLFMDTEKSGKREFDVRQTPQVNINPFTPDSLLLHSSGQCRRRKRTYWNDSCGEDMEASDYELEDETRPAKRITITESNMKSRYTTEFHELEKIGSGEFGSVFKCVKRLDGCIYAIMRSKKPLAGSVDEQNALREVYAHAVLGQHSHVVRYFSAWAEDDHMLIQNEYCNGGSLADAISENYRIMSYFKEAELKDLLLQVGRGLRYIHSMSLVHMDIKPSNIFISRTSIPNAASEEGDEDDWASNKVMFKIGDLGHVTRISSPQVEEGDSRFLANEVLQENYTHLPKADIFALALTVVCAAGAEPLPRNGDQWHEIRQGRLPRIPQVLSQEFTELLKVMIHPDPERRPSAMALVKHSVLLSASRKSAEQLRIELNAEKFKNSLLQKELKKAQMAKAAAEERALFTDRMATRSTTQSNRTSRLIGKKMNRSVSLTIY
Rad51 HR inh – human RAD51 strand exchange inhibitors, primary screen, biochemical, fluorescence; hRad51 DNA strand exchange, fluorescence dequenching; DNA repair protein RAD51 homolog 1 (Homo sapiens), Q06609; actives 0.085% (n = 200,000); inhibition, % at 10 µM; AID 1385, 2008;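 active = inhibition above 40% at the single screening dose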
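Material: hRad51 filaments on single-stranded DNA; Reagent: Donor/quencher-labelled 47-bp dsDNA substrate; Compound: 10 µM final, single point; Schedule: 37 °C 15-min filament assembly, 30-min compound preincubation, 15-min exchange; Technique: FRET fluorescence, excitation 485 nm, emission 520 nm; Benchmarks: control wells and blank wells on each plate.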
Wee1 degr conf – Wee1 degradation inhibitors, confirmation, cell-based, HeLa, Wee1K328M-luciferase, luminescence, triplicate | actives 4% (n = 1,100) | HeLa Luc-Wee1K328M degradation; vehicle 0%, proteasome-blocked wells 100% | shares compounds with Wee1 stabilizer | activation, % at 5 µM | AID 1410, 2008; in the data active = activation above about 8.9%
A number is an active result. Only some compounds are listed: those with a hit (about 1.2% of all), similar ones and a draw of the others.

Results for CN1/C(=C\C(=O)c2cccnc2)Sc2ccccc21 ?
FID counter: inactive; RBBP9 inh: inactive; Wee1 stabilizer: 13.4; Rad51 HR inh: inactive; Wee1 degr conf: inactive

What do the screens show for `COc1ccccc1NC(=O)c1csc2c1CCCC2`?
FID counter: inactive; RBBP9 inh: inactive; Wee1 stabilizer: inactive; Rad51 HR inh: inactive

How did CN(CC(=O)N1CCc2ccccc21)S(=O)(=O)c1cccs1 do in these assays?
FID counter: inactive; RBBP9 inh: inactive; Wee1 stabilizer: 14; Rad51 HR inh: inactive; Wee1 degr conf: inactive

How did Cc1ccc(S(=O)(=O)Nc2cc(C(=O)NCCN(C)C)ccc2N2CCCC2)cc1 do in these assays?
FID counter: inactive

How did C#CCN(CC=C)C(=O)CCc1nnc(COc2ccccc2)o1 do in these assays?
FID counter: inactive; RBBP9 inh: inactive; Wee1 stabilizer: 15.6; Rad51 HR inh: inactive; Wee1 degr conf: inactive

Results for CCOC(=O)c1cnc(SCC#N)nc1N ?
FID counter: inactive; RBBP9 inh: inactive; Wee1 stabilizer: 13; Wee1 degr conf: inactive

How did COc1ccc(NC(=O)CCNS(=O)(=O)c2cccc3nonc23)cc1 do in these assays?
FID counter: inactive

Results for CC1=NN(c2nc(-c3ccccc3)cs2)C(=O)C1 ?
FID counter: inactive; RBBP9 inh: inactive; Wee1 stabilizer: inactive; Rad51 HR inh: inactive

How did NC[C@@H]1O[C@H](O[C@H]2[C@@H](O)[C@H](O[C@@H]3[C@@H](O)[C@H](N)C[C@H](N)[C@H]3O[C@H]3O[C@H](CO)[C@@H](O)[C@H](O)[C@H]3N)O[C@@H]2CO)[C@H](N)[C@@H](O)[C@@H]1O do in these assays?
FID counter: inactive; RBBP9 inh: inactive; Wee1 stabilizer: inactive

What do the screens show for `O=C(NCc1ccc2c(c1)OCO2)c1ccc2c(c1)OCO2`?
FID counter: inactive; RBBP9 inh: inactive; Wee1 stabilizer: 15.6; Rad51 HR inh: inactive; Wee1 degr conf: inactive

What do the screens show for `O=C(OCC1OC(n2cnc3c(N(C(=O)c4ccccc4)C(=O)c4ccccc4)ncnc32)C(O)C1F)c1ccccc1` (configuration not stated)?
FID counter: inactive; RBBP9 inh: inactive; Wee1 stabilizer: 11; Wee1 degr conf: inactive

What do the screens show for `COc1cc(C)ccc1OCCCCOc1ccccc1C(C)=O`?
FID counter: inactive; RBBP9 inh: inactive; Wee1 stabilizer: 16.2; Rad51 HR inh: inactive; Wee1 degr conf: inactive

Results for CSc1ccc(/C=N/n2c(Cc3ccc(Br)cc3)n[nH]c2=S)cc1 ?
FID counter: inactive; RBBP9 inh: inactive; Wee1 stabilizer: 11; Rad51 HR inh: inactive; Wee1 degr conf: inactive

Results for CCC(C)NC(=O)Cn1cnc2sc(C)c(S(=O)(=O)N3CCN(c4ncccn4)CC3)c2c1=O (configuration not stated) ?
FID counter: inactive; RBBP9 inh: inactive; Wee1 stabilizer: 16; Rad51 HR inh: inactive; Wee1 degr conf: inactive

What do the screens show for `COc1cc(N/N=C(\C)c2ccc(O)c(C)c2)nc(-c2ccccc2)n1`?
FID counter: inactive; RBBP9 inh: inactive; Wee1 stabilizer: inactive; Rad51 HR inh: inactive

What do the screens show for `Cc1nc(NNC(=O)c2ccc(Cl)cc2Cl)cc(-c2ccccc2)n1`?
FID counter: inactive; RBBP9 inh: inactive; Wee1 stabilizer: 11.0; Rad51 HR inh: inactive; Wee1 degr conf: inactive

What do the screens show for `CCOC(=O)c1cnc2ccc(OC)cc2c1NCc1ccccc1`?
FID counter: inactive; RBBP9 inh: inactive; Wee1 stabilizer: 13; Rad51 HR inh: inactive; Wee1 degr conf: inactive

Results for CC1=C(C)CS(=O)N(c2ccc(S(N)(=O)=O)cc2)C1 (configuration not stated) ?
FID counter: inactive; RBBP9 inh: inactive; Wee1 stabilizer: inactive; Rad51 HR inh: inactive

What do the screens show for `CCOC(=O)c1[nH]c(C)c(CN(C(C)=O)c2ccc(OCC)cc2)c1C`?
FID counter: inactive; RBBP9 inh: inactive; Wee1 stabilizer: 13.4; Rad51 HR inh: inactive; Wee1 degr conf: inactive

How did COc1ccc(N(Cc2ccccc2)N=O)cc1 do in these assays?
FID counter: inactive

Results for S=C(NCc1ccco1)Nc1ccc(Oc2ccccc2)cc1 ?
FID counter: inactive; RBBP9 inh: inactive; Wee1 stabilizer: 11.2; Wee1 degr conf: inactive

What do the screens show for `CC(C)(C)c1ccc(C(=O)Nc2ccc(F)cc2)s1`?
FID counter: inactive; RBBP9 inh: inactive; Wee1 stabilizer: 12; Rad51 HR inh: inactive; Wee1 degr conf: inactive

Results for CCO[C@@H]1OC(C(=O)Nc2ccccc2)=C[C@H](C2CC2)[C@H]1CCCO ?
FID counter: inactive; RBBP9 inh: inactive; Wee1 stabilizer: inactive; Rad51 HR inh: inactive

How did Cc1nnc(SCCn2c(N3CCC(Cc4ccccc4)CC3)nc3c2c(=O)[nH]c(=O)n3C)s1 do in these assays?
FID counter: inactive; RBBP9 inh: inactive; Wee1 stabilizer: inactive; Rad51 HR inh: inactive

How did CC(=O)NN1C(=O)/C(=C2/Sc3ccccc3N2C)SC1=S do in these assays?
FID counter: inactive

What do the screens show for `O=C(Cn1cnc2c(nnn2-c2ccccc2)c1=O)N1CCOCC1`?
FID counter: inactive; RBBP9 inh: inactive; Wee1 stabilizer: inactive; Rad51 HR inh: inactive

How did Cc1cc(=O)[nH]c(-c2ccccc2OC(F)(F)F)n1 do in these assays?
FID counter: inactive; RBBP9 inh: inactive; Wee1 stabilizer: inactive; Rad51 HR inh: inactive

What do the screens show for `CCc1nc2ccccc2c(C(=O)Nc2ccc(F)cc2)c1C`?
FID counter: inactive

Results for Cc1ccccc1OCCn1cc(C(=S)N2CCN(C)CC2)c2ccccc21 ?
FID counter: inactive; RBBP9 inh: inactive; Wee1 stabilizer: 13.2; Rad51 HR inh: inactive; Wee1 degr conf: inactive

What do the screens show for `O=C(O)CCn1cc(/C=C2\SC(=S)NC2=O)c(-c2ccccc2)n1`?
FID counter: inactive; RBBP9 inh: inactive; Wee1 stabilizer: 13.3; Rad51 HR inh: inactive; Wee1 degr conf: inactive

How did O=C(C1CCCO1)N1CCN(C(=S)Nc2cccc(F)c2)CC1 (configuration not stated) do in these assays?
FID counter: inactive

What do the screens show for `N#Cc1ccc(/C=N/NC(=O)c2cc(-c3cccs3)nc3ccccc23)cc1`?
FID counter: inactive; RBBP9 inh: inactive; Wee1 stabilizer: inactive; Rad51 HR inh: inactive

How did CNc1ncc(C(=O)c2ccc(Cl)c(Cl)c2)s1 do in these assays?
FID counter: inactive; RBBP9 inh: inactive; Wee1 stabilizer: inactive; Rad51 HR inh: inactive

How did Cc1csc(SCC(=O)Nc2cc(S(=O)(=O)N3CCCC3)ccc2Cl)n1 do in these assays?
FID counter: inactive; RBBP9 inh: inactive; Wee1 stabilizer: 12.6; Rad51 HR inh: inactive; Wee1 degr conf: inactive

What do the screens show for `Cc1ccc(/C(C#N)=C\c2ccc(N3CCOCC3)o2)cc1`?
FID counter: inactive; RBBP9 inh: inactive; Wee1 stabilizer: inactive; Rad51 HR inh: inactive
